Several values for one entry are separate records, joined by “and”; a condition that tells them apart may be missing. Equal values may be shown once.
Test system: U2OS
Assay: Multiplex assay against U2OS
Assay type: toxicity, cell-based
Settings: human
Outline: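 Imaging took place on a CQ1 microscope at 37°C and 5% CO2 once compound had been added to live cells stained at seeding with Hoechst33342, BioTracker Green Microtubule Cytoskeleton Dye, MitoTracker Red and Annexin V Alexa Fluor 680. CellPathfinder machine-learning gating classed cells as Hoechst high-intensity objects or normal cells, classed normal cells as having healthy, pyknosed or fragmented nuclei, and classed pyknosed cells as mitotic or apoptotic. Tubulin, mitochondrial-mass and membrane-permeability phenotypes are per cents of the healthy-nucleus cells.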

[1] = 12 h, 1 µM, compound concentration 1 uM, replicate 1
[2] = 12 h, 1 µM, compound concentration 1 uM, replicate 2
[3] = 12 h, 10 µM, compound concentration 10 uM, replicate 1
[4] = 12 h, 10 µM, compound concentration 10 uM, replicate 2
[5] = 24 h, 1 µM, compound concentration 1 uM, replicate 1
[6] = 24 h, 1 µM, compound concentration 1 uM, replicate 2
[7] = 24 h, 10 µM, compound concentration 10 uM, replicate 1
[8] = 24 h, 10 µM, compound concentration 10 uM, replicate 2
[9] = 48 h, 1 µM, compound concentration 1 uM, replicate 1
[10] = 48 h, 1 µM, compound concentration 1 uM, replicate 2
[11] = 48 h, 10 µM, compound concentration 10 uM, replicate 1
[12] = 48 h, 10 µM, compound concentration 10 uM, replicate 2

CNC(=O)Nc1ccc2c(c1)[C@@]1(CC2)OC(=O)N(CC(=O)N(Cc2ccc(F)cc2)[C@@H](C)C(F)(F)F)C1=O [A-486]
Population Apoptotic (%) [1]: 47%
Population Fragmented Nuclei (%) [1]: 4%
Population Healthy Nuclei (%) [1]: 81%
Population Hoechst High Intensity Objects (%) [1]: 4%
Population Membrane Permeable-Phenotype (%) [1]: 63%
Population Mitochondria Different-Phenotype (%) [1]: 11%
Population Mitotic Cells (%) [1]: 52%
Population Normal (%) [1]: 95%
Population Pyknosed Nuclei (%) [1]: 14%
Population Tubulin-Different-Phenotype (%) [1]: 57%
Total Cell Count [1]: 248
Population Apoptotic (%) [2]: 75%
Population Fragmented Nuclei (%) [2]: 7%
Population Healthy Nuclei (%) [2]: 88%
Population Hoechst High Intensity Objects (%) [2]: 11%
Population Membrane Permeable-Phenotype (%) [2]: 59%
Population Mitochondria Different-Phenotype (%) [2]: 19%
Population Mitotic Cells (%) [2]: 25%
Population Normal (%) [2]: 88%
Population Pyknosed Nuclei (%) [2]: 4%
Population Tubulin-Different-Phenotype (%) [2]: 60%
Total Cell Count [2]: 105
Population Apoptotic (%) [3]: 27%
Population Fragmented Nuclei (%) [3]: 3%
Population Healthy Nuclei (%) [3]: 85%
Population Hoechst High Intensity Objects (%) [3]: 1%
Population Membrane Permeable-Phenotype (%) [3]: 9%
Population Mitochondria Different-Phenotype (%) [3]: 19%
Population Mitotic Cells (%) [3]: 72%
Population Normal (%) [3]: 99%
Population Pyknosed Nuclei (%) [3]: 11%
Population Tubulin-Different-Phenotype (%) [3]: 12%
Total Cell Count [3]: 201
Population Apoptotic (%) [4]: 33%
Population Fragmented Nuclei (%) [4]: 6%
Population Healthy Nuclei (%) [4]: 83%
Population Hoechst High Intensity Objects (%) [4]: 11%
Population Membrane Permeable-Phenotype (%) [4]: 21%
Population Mitochondria Different-Phenotype (%) [4]: 26%
Population Mitotic Cells (%) [4]: 66%
Population Normal (%) [4]: 88%
Population Pyknosed Nuclei (%) [4]: 10%
Population Tubulin-Different-Phenotype (%) [4]: 28%
Total Cell Count [4]: 102
Population Apoptotic (%) [5]: 33%
Population Fragmented Nuclei (%) [5]: 3%
Population Healthy Nuclei (%) [5]: 89%
Population Hoechst High Intensity Objects (%) [5]: 4%
Population Membrane Permeable-Phenotype (%) [5]: 45%
Population Mitochondria Different-Phenotype (%) [5]: 14%
Population Mitotic Cells (%) [5]: 66%
Population Normal (%) [5]: 95%
Population Pyknosed Nuclei (%) [5]: 6%
Population Tubulin-Different-Phenotype (%) [5]: 30%
Total Cell Count [5]: 329
Population Apoptotic (%) [6]: 75%
Population Fragmented Nuclei (%) [6]: 7%
Population Healthy Nuclei (%) [6]: 88%
Population Hoechst High Intensity Objects (%) [6]: 7%
Population Membrane Permeable-Phenotype (%) [6]: 44%
Population Mitochondria Different-Phenotype (%) [6]: 18%
Population Mitotic Cells (%) [6]: 25%
Population Normal (%) [6]: 92%
Population Pyknosed Nuclei (%) [6]: 3%
Population Tubulin-Different-Phenotype (%) [6]: 27%
Total Cell Count [6]: 115
Population Apoptotic (%) [7]: 46%
Population Fragmented Nuclei (%) [7]: 2%
Population Healthy Nuclei (%) [7]: 92%
Population Hoechst High Intensity Objects (%) [7]: 0%
Population Membrane Permeable-Phenotype (%) [7]: 5%
Population Mitochondria Different-Phenotype (%) [7]: 14%
Population Mitotic Cells (%) [7]: 53%
Population Normal (%) [7]: 99%
Population Pyknosed Nuclei (%) [7]: 5%
Population Tubulin-Different-Phenotype (%) [7]: 17%
Total Cell Count [7]: 277
Population Apoptotic (%) [8]: 40%
Population Fragmented Nuclei (%) [8]: 5%
Population Healthy Nuclei (%) [8]: 90%
Population Hoechst High Intensity Objects (%) [8]: 9%
Population Membrane Permeable-Phenotype (%) [8]: 14%
Population Mitochondria Different-Phenotype (%) [8]: 33%
Population Mitotic Cells (%) [8]: 60%
Population Normal (%) [8]: 90%
Population Pyknosed Nuclei (%) [8]: 4%
Population Tubulin-Different-Phenotype (%) [8]: 37%
Total Cell Count [8]: 126

CNCc1ccccc1-c1csc([C@@H](C)Nc2nc(C)nc3cc(OC)c(OC)cc23)c1 [BAY-293]
Population Apoptotic (%) [3]: 63% and 46%
Population Healthy Nuclei (%) [3]: 36% and 80%
Population Hoechst High Intensity Objects (%) [3]: 5% and 4%
Population Membrane Permeable-Phenotype (%) [3]: 73% and 54%
Population Mitochondria Different-Phenotype (%) [3]: 88% and 36%
Population Mitotic Cells (%) [3]: 36% and 53%
Population Normal (%) [3]: 94% and 95%
Population Tubulin-Different-Phenotype (%) [3]: 100% and 98%
Population Apoptotic (%) [4]: 54% and 52%
Population Fragmented Nuclei (%) [4]: 9% and 17%
Population Healthy Nuclei (%) [4]: 72% and 52%
Population Hoechst High Intensity Objects (%) [4]: 14% and 16%
Population Membrane Permeable-Phenotype (%) [4]: 46% and 75%
Population Mitochondria Different-Phenotype (%) [4]: 56% and 97%
Population Mitotic Cells (%) [4]: 45% and 47%
Population Normal (%) [4]: 85% and 83%
Population Pyknosed Nuclei (%) [4]: 17% and 30%
Population Tubulin-Different-Phenotype (%) [4]: 97%
Population Apoptotic (%) [7]: 91%
Population Fragmented Nuclei (%) [7]: 19% and 7%
Population Hoechst High Intensity Objects (%) [7]: 19% and 7%
Population Membrane Permeable-Phenotype (%) [7]: 100% and 52%
Population Mitochondria Different-Phenotype (%) [7]: 100% and 64%
Population Mitotic Cells (%) [7]: 8%
Population Normal (%) [7]: 80% and 92%
Population Pyknosed Nuclei (%) [7]: 66% and 27%
Population Tubulin-Different-Phenotype (%) [7]: 100% and 97%
Population Apoptotic (%) [8]: 84% and 45%
Population Fragmented Nuclei (%) [8]: 25% and 10%
Population Healthy Nuclei (%) [8]: 30% and 60%
Population Hoechst High Intensity Objects (%) [8]: 10% and 8%
Population Membrane Permeable-Phenotype (%) [8]: 91% and 43%
Population Mitochondria Different-Phenotype (%) [8]: 95% and 72%
Population Normal (%) [8]: 89% and 91%
Population Pyknosed Nuclei (%) [8]: 44% and 28%
Population Tubulin-Different-Phenotype (%) [8]: 95% and 96%

Cc1c[nH]c2nccc(Oc3c(F)cc(Nc4cc(Cl)nc(N)n4)cc3F)c12 [BAY-549]
Population Apoptotic (%) [1]: 47%
Population Fragmented Nuclei (%) [1]: 15%
Population Healthy Nuclei (%) [1]: 66%
Population Hoechst High Intensity Objects (%) [1]: 6%
Population Membrane Permeable-Phenotype (%) [1]: 15%
Population Mitochondria Different-Phenotype (%) [1]: 12%
Population Mitotic Cells (%) [1]: 52%
Population Normal (%) [1]: 93%
Population Pyknosed Nuclei (%) [1]: 18%
Population Tubulin-Different-Phenotype (%) [1]: 21%
Total Cell Count [1]: 200
Population Apoptotic (%) [2]: 44%
Population Fragmented Nuclei (%) [2]: 12%
Population Healthy Nuclei (%) [2]: 73%
Population Hoechst High Intensity Objects (%) [2]: 5%
Population Membrane Permeable-Phenotype (%) [2]: 4%
Population Mitochondria Different-Phenotype (%) [2]: 6%
Population Mitotic Cells (%) [2]: 55%
Population Normal (%) [2]: 94%
Population Pyknosed Nuclei (%) [2]: 14%
Population Tubulin-Different-Phenotype (%) [2]: 12%
Total Cell Count [2]: 68
Population Apoptotic (%) [3]: 48%
Population Fragmented Nuclei (%) [3]: 20%
Population Healthy Nuclei (%) [3]: 59%
Population Hoechst High Intensity Objects (%) [3]: 9%
Population Membrane Permeable-Phenotype (%) [3]: 12%
Population Mitochondria Different-Phenotype (%) [3]: 19%
Population Mitotic Cells (%) [3]: 52%
Population Normal (%) [3]: 90%
Population Pyknosed Nuclei (%) [3]: 20%
Population Tubulin-Different-Phenotype (%) [3]: 16%
Total Cell Count [3]: 136
Population Apoptotic (%) [4]: 40%
Population Fragmented Nuclei (%) [4]: 17%
Population Healthy Nuclei (%) [4]: 65%
Population Hoechst High Intensity Objects (%) [4]: 6%
Population Membrane Permeable-Phenotype (%) [4]: 7%
Population Mitochondria Different-Phenotype (%) [4]: 10%
Population Mitotic Cells (%) [4]: 60%
Population Normal (%) [4]: 93%
Population Pyknosed Nuclei (%) [4]: 17%
Population Tubulin-Different-Phenotype (%) [4]: 10%
Total Cell Count [4]: 62
Population Apoptotic (%) [5]: 37%
Population Fragmented Nuclei (%) [5]: 13%
Population Healthy Nuclei (%) [5]: 70%
Population Hoechst High Intensity Objects (%) [5]: 3%
Population Membrane Permeable-Phenotype (%) [5]: 9%
Population Mitochondria Different-Phenotype (%) [5]: 10%
Population Mitotic Cells (%) [5]: 62%
Population Normal (%) [5]: 96%
Population Pyknosed Nuclei (%) [5]: 16%
Population Tubulin-Different-Phenotype (%) [5]: 18%
Total Cell Count [5]: 226
Population Apoptotic (%) [6]: 46%
Population Fragmented Nuclei (%) [6]: 8%
Population Healthy Nuclei (%) [6]: 71%
Population Membrane Permeable-Phenotype (%) [6]: 5%
Population Mitochondria Different-Phenotype (%) [6]: 7%
Population Mitotic Cells (%) [6]: 53%
Population Pyknosed Nuclei (%) [6]: 20%
Total Cell Count [6]: 77
Population Apoptotic (%) [7]: 59%
Population Fragmented Nuclei (%) [7]: 25%
Population Healthy Nuclei (%) [7]: 53%
Population Hoechst High Intensity Objects (%) [7]: 8%
Population Membrane Permeable-Phenotype (%) [7]: 12%
Population Mitochondria Different-Phenotype (%) [7]: 19%
Population Mitotic Cells (%) [7]: 40%
Population Normal (%) [7]: 91%
Population Pyknosed Nuclei (%) [7]: 21%
Population Tubulin-Different-Phenotype (%) [7]: 16%
Total Cell Count [7]: 135
Population Apoptotic (%) [8]: 71%
Population Fragmented Nuclei (%) [8]: 12%
Population Healthy Nuclei (%) [8]: 62%
Population Hoechst High Intensity Objects (%) [8]: 5%
Population Membrane Permeable-Phenotype (%) [8]: 11%
Population Mitochondria Different-Phenotype (%) [8]: 20%
Population Mitotic Cells (%) [8]: 28%
Population Normal (%) [8]: 94%
Population Pyknosed Nuclei (%) [8]: 25%
Population Tubulin-Different-Phenotype (%) [8]: 20%
Total Cell Count [8]: 59
Population Apoptotic (%) [9]: 60%
Population Healthy Nuclei (%) [9]: 64%
Population Hoechst High Intensity Objects (%) [9]: 2%
Population Membrane Permeable-Phenotype (%) [9]: 8%
Population Mitochondria Different-Phenotype (%) [9]: 13%
Population Mitotic Cells (%) [9]: 39%
Population Normal (%) [9]: 97%
Population Pyknosed Nuclei (%) [9]: 19%
Population Tubulin-Different-Phenotype (%) [9]: 20%
Total Cell Count [9]: 302
Population Apoptotic (%) [10]: 66%
Population Fragmented Nuclei (%) [10]: 15%
Population Healthy Nuclei (%) [10]: 73%
Population Hoechst High Intensity Objects (%) [10]: 0%
Population Membrane Permeable-Phenotype (%) [10]: 11%
Population Mitochondria Different-Phenotype (%) [10]: 20%
Population Mitotic Cells (%) [10]: 33%
Population Normal (%) [10]: 99%
Population Pyknosed Nuclei (%) [10]: 11%
Population Tubulin-Different-Phenotype (%) [10]: 28%
Total Cell Count [10]: 106
Population Apoptotic (%) [11]: 60%
Population Fragmented Nuclei (%) [11]: 34%
Population Healthy Nuclei (%) [11]: 41%
Population Hoechst High Intensity Objects (%) [11]: 5%
Population Membrane Permeable-Phenotype (%) [11]: 17%
Population Mitochondria Different-Phenotype (%) [11]: 46%
Population Mitotic Cells (%) [11]: 40%
Population Normal (%) [11]: 94%
Population Pyknosed Nuclei (%) [11]: 24%
Population Tubulin-Different-Phenotype (%) [11]: 19%
Total Cell Count [11]: 132
Population Apoptotic (%) [12]: 76%
Population Fragmented Nuclei (%) [12]: 12%
Population Healthy Nuclei (%) [12]: 63%
Population Hoechst High Intensity Objects (%) [12]: 8%
Population Membrane Permeable-Phenotype (%) [12]: 25%
Population Mitochondria Different-Phenotype (%) [12]: 51%
Population Mitotic Cells (%) [12]: 23%
Population Normal (%) [12]: 91%
Population Pyknosed Nuclei (%) [12]: 23%
Population Tubulin-Different-Phenotype (%) [12]: 28%
Total Cell Count [12]: 60

From ChEMBL document CHEMBL4689842, “EUbOPEN Chemogenomics Library wave 1” (2021)
